CHRM4 agonist: agonists of human muscarinic M4 receptor (CHRM4); actives 0.14% (n = 360,000); activation, % at 3 µM; CHO-K1 hM4/Gqi5, Fluo-8 calcium fluorescence; vehicle 0%, full acetylcholine response 100%; P08173;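 active = activation above the run mean over all test wells plus 3 SD, cut at about 32% in these data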;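 note: peak over basal fluorescence ratio per well then scaled between controls; 0% = DMSO wells and 100% = acetylcholine at EC100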
Target sequence (P08173 whole entry, looked up): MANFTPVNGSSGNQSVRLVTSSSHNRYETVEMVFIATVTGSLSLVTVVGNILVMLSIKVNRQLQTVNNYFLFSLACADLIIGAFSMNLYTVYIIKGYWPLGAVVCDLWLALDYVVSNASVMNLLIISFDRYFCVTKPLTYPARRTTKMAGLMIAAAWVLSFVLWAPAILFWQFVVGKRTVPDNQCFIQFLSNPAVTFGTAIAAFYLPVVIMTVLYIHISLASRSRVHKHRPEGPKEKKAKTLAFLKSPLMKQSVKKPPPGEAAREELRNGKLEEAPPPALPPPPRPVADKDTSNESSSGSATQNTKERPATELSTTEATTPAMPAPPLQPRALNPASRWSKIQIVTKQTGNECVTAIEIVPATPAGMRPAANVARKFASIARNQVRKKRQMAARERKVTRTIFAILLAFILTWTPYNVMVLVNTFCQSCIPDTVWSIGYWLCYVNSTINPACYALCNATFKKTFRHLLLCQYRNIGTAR
CHRM4 PAM: potentiates acetylcholine response at human M4 receptor | activation, % at 3 µM | AID 624126 | P08173 | actives 0.4% (n = 360,000) | CHO-K1 hM4/Gqi5, Fluo-8 calcium fluorescence, ACh EC20; 0% = ACh EC20, 100% = maximal ACh;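 active = activation above its plate's cutoff, the mean activation of sample wells plus 3 SD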
M4 antag: antagonists of human muscarinic M4 receptor (CHRM4); P08173; CHO-hM4 cells, ACh EC80, Fluo-8 calcium fluorescence; inhibition, % at 3 µM; actives 0.73% (n = 360,000); AID 624125;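 active = inhibition above its plate's cutoff, the mean inhibition of sample wells plus 3 SD, cut at about 27% in these data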;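 note: 0% = acetylcholine EC80 with DMSO and 100% = DMSO without agonist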
CHRM5 antagonist: blocks acetylcholine activation of human M5 receptor. inhibition, % at 3 µM. CHO-hM5 cells, Fluo-8 calcium fluorescence, ACh EC80. actives 0.59% (n = 360,000). P08912;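 active = inhibition above a per-plate cutoff, the mean of that plate's test compounds plus 3 SD, cut at about 27% in these data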;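 note: 0% = acetylcholine EC80 with DMSO and 100% = DMSO without agonist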
CHRM5 PAM: CHRM5 positive allosteric modulation; activation, % at 3 µM; actives 0.3% (n = 360,000); CHO-K1 hM5, Fluo-8 calcium, ACh EC20 PAM; 0% = ACh EC20, 100% = ACh EC100; P08912;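 active = activation above the run cutoff, the mean activation of all test compounds plus 3 SD, cut at about 18% in these data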
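Test system: CHO-K1 hM5 cells / Doses: single-point, 3 µM nominal / Times: Post-acetylcholine fluorescence recording 140 s / Technique: Fluo-8 calcium fluorescence / Measure: Max/basal fluorescence ratio as % of EC20–EC100 ACh window / Benchmarks: low control EC20 acetylcholine (0%), high control EC100 acetylcholine (100%) / Replicates: one well per compound, no replicates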
CHRM5 agonist: agonists of human muscarinic M5 receptor (CHRM5); CHO-K1 hM5 cells, Fluo-8 calcium fluorescence; 0% DMSO wells, 100% maximal acetylcholine response; activation, % at 3 µM; actives 0.19% (n = 360,000);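 active = activation above the run's mean over test compounds plus 3 SD, cut at about 23% in these data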;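 note: signal is peak over basal fluorescence ratio across the kinetic read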
* = called active by the depositor. Most compounds without a hit are left out; they make up all but 1.9% or so of the library.

SMILES | CHRM4 agonist | CHRM4 PAM | M4 antag | CHRM5 antagonist | CHRM5 PAM | CHRM5 agonist
CC(=O)N(C)c1ccc(NC(=O)Nc2ccc(Cl)cc2)cc1 | 27 | -14 | 26 | 29* | -29 | 7
CCCc1c(C(=O)N/N=C/C(C)=C/c2ccco2)nnn1-c1nonc1N | 2 | 8 | -7 | 3 | 2 | -2
COc1ccc([C@H]2C(C#N)=C([S-])N[C@](C)(O)[C@@H]2[n+]2ccccc2)cc1 | 1 | -15 | 40* | -4 | -19 | -18
FC(F)Oc1ccc(NC(=S)NCc2ccccc2)cc1 | 5 | -5 | -2 | 13 | -10 | -1
CCCOC(=O)C1[C@H]2C(=O)N(C(C)c3ccc(OC)cc3)C[C@]23C=C[C@H]1O3 (stereo partly specified) | 1 | -2 | -2 | 4 | -9 | -2
c1ccc(CCn2cnc3ccccc32)cc1 | 1 | 13 | -9 | -4 | 3 | -5
CCN(CC)CC(=O)NCC1(c2ccccc2)CCCC1 | 0 | -23 | 39* | 5 | 1 | -18
Cn1c(COc2ccccc2O)[n+](C)c2ccccc21 | 2 | -1 | -14 | 8 | -2 | -5
Cc1cccc(OCc2nnc3n2CCCCC3)c1 | 1 | 4 | 7 | 31* | 36* | 3
Cc1csc(CN(C)C(=O)CC2C(=O)NCCN2Cc2ccccc2C)n1 (stereo unspecified) | 1 | 6 | -12 | -9 | 1 | 0
CCOC(=O)CN(C(=O)CSc1nnc(CNc2ccc(F)cc2)n1C)c1ccccc1 | 1 | 18* | -1 | -8 | 11 | -5
CCSc1ccc2c(c1)N(CCCN1CCN(C)CC1)c1ccccc1S2 | 13 | -15 | 13 | 15 | -16 | 1
Cc1ccccc1NC(=S)NN1CCN(C)CC1 | 1 | 30* | 3 | -2 | 2 | -10
CC(C)NC(=O)N(O)C1N(C(C)C)C(=O)N(Cc2ccc3c(c2)OCO3)C1(C)C (stereo unspecified) | 14 | -22 | 30* | 25 | -19 | 2
COC(=O)c1ccc(OCC2c3cc(OC)c(OC)cc3CCN2C(=O)c2ccco2)cc1 (stereo unspecified) | 21 | -14 | 30* | 17 | -15 | 2
CC(=O)c1c(N2CCCC2)nc(=S)n(-c2ccccc2)c1C | 1 | -17 | 47* | 5 | -4 | -8
COc1ccc(S(=O)(=O)N2CCC(C(=O)N[C@H](C(=O)NCc3ccccc3)C(C)C)CC2)cc1 | 0 | -1 | -5 | 8 | -10 | 0
c1cncc(CNc2ncnc3ccc(-c4ccc5c(c4)OCCO5)cc23)c1 | -1 | 1 | 11 | 9 | 0 | -7
COC(=O)c1ccc(NC(=O)Nc2ccc(F)cc2)cc1 | 14 | -9 | 13 | 21 | -17 | 6
Cc1ccc(N2CCCn3c2cc(C)c(C#N)c3=O)cc1C | 0 | 9 | -2 | 5 | 3 | 0
O=C(Oc1ccc2cccc(OC(=O)N3CCOCC3)c2c1)N1CCOCC1 | 1 | 1 | -2 | 2 | 19* | 1
Cc1ccc(-c2c(C(=O)N/N=C/c3ccsc3)nnn2-c2nonc2N)cc1 | 8 | -6 | -8 | 0 | 0 | 26*
CCCCCCCCn1ccc(=N)cc1 | 0 | -3 | -12 | -26 | 20* | -13
CC1(C(=O)NCc2ccccc2)CN(S(C)(=O)=O)CC(=O)N1CCc1ccccc1F (stereo unspecified) | 8 | 7 | -9 | 10 | -10 | 2
Cc1csc(-c2ccc3cc(Cl)cc(Cl)c3n2)n1 | 1 | 21* | -12 | -13 | 5 | 0
SMILES | CHRM4 agonist | CHRM4 PAM | M4 antag | CHRM5 antagonist | CHRM5 PAM | CHRM5 agonist
COc1ccc(OC)c(NC(=O)CSc2nc(C)cs2)c1 | -2 | 45* | 3 | -18 | 11 | 1
O=C(CCOc1cccc(Br)c1)Nc1ccc(F)c(S(=O)(=O)N2CCOCC2)c1 | 19 | -12 | 10 | 2 | -12 | 2
COc1cc(-c2ccc(N3C(c4ccsc4)=Cc4ccc(F)cc4C3c3c[nH]c4ccc(C#N)cc34)cc2)cc(OC)c1OC (stereo unspecified) | 1 | 5 | -2 | -1 | -8 | 2
COc1ccc(S(=O)(=O)N2CCOC2CNC(=O)C(=O)NCCc2ccccc2)cc1 (stereo unspecified) | 5 | -4 | -23 | -6 | -2 | 3
Cc1nn(C)c(C)c1N1C(=O)c2cccc3c(N)ccc(c23)C1=O | 82* | -32 | 28* | 28* | -15 | 38*
CC1=CC(=O)C=C(C)C1=NOS(=O)(=O)c1ccccc1 | 18 | -17 | 32* | 41* | 2 | 23*
COc1cc(-c2cnc3c(NC=O)cc(-c4ccccc4Cl)cn23)cc(OC)c1OC | 1 | 1 | -7 | 4 | -3 | -1
Cc1sc2ncnc(Nc3ccccc3)c2c1C | 0 | 10 | 3 | -17 | 3 | -11
Cc1cccc(N2C(=O)CC(n3ccnc3)C2=O)c1C (stereo unspecified) | 1 | -3 | -2 | 6 | 1 | 1
COc1ccc(CCn2c(=O)[nH]c3cc(C(=O)NCCN4CCOCC4)ccc3c2=O)cc1OC | 4 | 29* | 21 | -6 | 12 | -1
COC(=O)[C@H]1[C@@H](C)N(Cc2ccccc2)C(=O)N[C@H]1c1cccc(C(F)(F)F)c1 | 4 | 12 | -11 | -4 | 19* | 5
Cc1ccc(S(=O)(=O)N(C)CC(=O)OCC(=O)NC(=O)Nc2ccc3c(c2)OCCO3)cc1 | 4 | 7 | -3 | 13 | -8 | -2
COc1ccc(C(=O)C=Cc2ccc3c(c2)OCO3)cc1OC | 4 | -7 | 9 | 1 | 0 | 0
CCN1CCN(Cc2cccc(Oc3ccc(Cl)cc3)c2)CC1 | 5 | -30 | 18 | 19 | -14 | -6
O=c1[nH]c(C2CCN(S(=O)(=O)c3ccc4c(c3)OCCO4)CC2)nc2c1nnn2Cc1ccccc1 | 0 | -21 | 90* | 2 | 5 | -1
Nc1ncnc2c(C3OC(CO)C(O)C3O)scc12 (stereo unspecified) | 1 | 5 | 0 | -3 | -1 | 7
CC(C)C(O)(C#CCN1CCCC1)c1ccccc1 (stereo unspecified) | 1 | -12 | 46* | 58* | -15 | -11
CCOC(=O)/C(C#N)=N/Nc1ccc(S(=O)(=O)N2CCc3ccccc32)cc1 | 16 | -13 | 10 | 27* | -14 | 4
